Activity calls are given as the source filed them. The rule behind the calls is not given here.
Tests used:
B16-F0 [1] = test: Intracellular melanogenesis-stimulating activity in mouse B16F0 cells at 25 uM after 72 hrs by spectrophotometry relative to control; format: functional
In short: (§1)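 Cells were seeded at 5.0 × 10⁴ cells/well, adhered for 24 h, then treated with compound for 72 h. After a PBS wash, cells were lysed in 1 M NaOH at 100 °C for 30 min to solubilize melanin. Lysate absorbance at 405 nm served as the intracellular melanin index, expressed as % of DMSO control. Experiments were done twice.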

B16-F0 [2] = test: Intracellular melanogenesis-stimulating activity in mouse B16F0 cells at 12.5 uM after 72 hrs by spectrophotometry relative to control; format: functional; in short: as §1
B16-F0 [3] = test: Intracellular melanogenesis-stimulating activity in mouse B16F0 cells at 6.25 uM after 72 hrs by spectrophotometry relative to control; format: functional; in short: as §1
B16-F0 [4] = test: Extracellular melanogenesis-stimulating activity in mouse B16F0 cells at 25 uM after 72 hrs by spectrophotometry relative to control; format: functional
In short: (§2)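 B16-F0 cells in DMEM with 10% FBS were seeded at 5.0 × 10⁴ cells/well and adhered for 24 h. They were treated for 72 h at 200–10 µM or 50–6.25 µM, depending on compound series. Absorbance of the collected culture medium at 510 nm gave extracellular melanin, expressed as % of DMSO-treated control. Experiments were done twice.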

B16-F0 [5] = test: Extracellular melanogenesis-stimulating activity in mouse B16F0 cells at 12.5 uM after 72 hrs by spectrophotometry relative to control; format: functional; in short: as §2
B16-F0 [6] = test: Extracellular melanogenesis-stimulating activity in mouse B16F0 cells at 6.25 uM after 72 hrs by spectrophotometry relative to control; format: functional; in short: as §2
[7] = Cytotoxicity against mouse B16F0 cells assessed as cell viability at 25 uM after 72 hrs by MTT assay; format: cell-based; conditions: read-out: Activity
In short: (§3)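 B16-F0 cells were seeded at 5.0 × 10⁴ cells/well and allowed to adhere for 24 h at 37 °C. They were exposed for 72 h to compound at 200–10 µM or 50–6.25 µM, depending on compound series. MTT (5 mg/mL stock in PBS) was added for 4 h at 37 °C in 5% CO₂, then dissolved in isopropanol/0.04 N HCl and read at 590 nm. Viability is % of DMSO control; experiments were done twice.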

[8] = Cytotoxicity against mouse B16F0 cells assessed as cell viability at 12.5 uM after 72 hrs by MTT assay; format: cell-based; conditions: read-out: Activity; in short: as §3
[9] = Cytotoxicity against mouse B16F0 cells assessed as cell viability at 6.25 uM after 72 hrs by MTT assay; format: cell-based; conditions: read-out: Activity; in short: as §3
B16-F0 [10] = test: Intracellular melanogenesis-stimulating activity in mouse B16F0 cells at 200 uM after 72 hrs by spectrophotometry relative to control; format: functional
B16-F0 [11] = test: Intracellular melanogenesis-stimulating activity in mouse B16F0 cells at 100 uM after 72 hrs by spectrophotometry relative to control; format: functional
B16-F0 [12] = test: Intracellular melanogenesis-stimulating activity in mouse B16F0 cells at 10 uM after 72 hrs by spectrophotometry relative to control; format: functional
B16-F0 [13] = test: Extracellular melanogenesis-stimulating activity in mouse B16F0 cells at 200 uM after 72 hrs by spectrophotometry relative to control; format: functional; in short: as §2
B16-F0 [14] = test: Extracellular melanogenesis-stimulating activity in mouse B16F0 cells at 100 uM after 72 hrs by spectrophotometry relative to control; format: functional; in short: as §2
B16-F0 [15] = test: Extracellular melanogenesis-stimulating activity in mouse B16F0 cells at 10 uM after 72 hrs by spectrophotometry relative to control; format: functional; in short: as §2
[16] = Cytotoxicity against mouse B16F0 cells assessed as cell viability at 200 uM after 72 hrs by MTT assay; format: cell-based; conditions: read-out: Activity; in short: as §3
[17] = Cytotoxicity against mouse B16F0 cells assessed as cell viability at 100 uM after 72 hrs by MTT assay; format: cell-based; conditions: read-out: Activity; in short: as §3
[18] = Cytotoxicity against mouse B16F0 cells assessed as cell viability at 10 uM after 72 hrs by MTT assay; format: cell-based; conditions: read-out: Activity; in short: as §3
B16-F0 [19] = test: Intracellular melanogenesis-stimulating activity in mouse B16F0 cells after 72 hrs by spectrophotometry relative to control; format: functional, cell-based; in short: as §1
B16-F0 [20] = test: Intracellular melanogenesis-stimulating activity in mouse B16F0 cells at 50 uM after 72 hrs by spectrophotometry relative to control; format: functional; in short: as §1
B16-F0 [21] = test: Extracellular melanogenesis-stimulating activity in mouse B16F0 cells at 50 uM after 72 hrs by spectrophotometry relative to control; format: functional; in short: as §2
[22] = Cytotoxicity against mouse B16F0 cells assessed as cell viability at 50 uM after 72 hrs by MTT assay; format: cell-based; conditions: read-out: Activity; in short: as §3
B16-F0 [23] = test: Induction of melanogenesis-stimulating activity in mouse B16F0 cells assessed as increase in tyrosinase protein expression at 3.1 to 12.5 uM after 72 hrs by Western blotting analysis; format: functional, cell-based
In short: (§4)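 B16 cells were treated for 72 h at 0–12.5 µM and lysed in RIPA with protease inhibitors (0 °C, 30 min). Lanes held 10 µg protein on 10% SDS–PAGE, transferred to PVDF and blocked with 2% BSA/TBST at 4 °C overnight. Primaries ran 2 h: MITF 1:1000, tyrosinase, TRP-1 and p-p38 1:200, TRP-2 and p38 1:100. HRP secondary was 1:5000 for 2 h, with ECL densitometry. GAPDH blotted; three independent experiments.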

B16-F0 [24] = test: Induction of melanogenesis-stimulating activity in mouse B16F0 cells assessed as increase in TRP-1 protein expression at 3.1 to 12.5 uM after 72 hrs by Western blotting analysis; format: functional, cell-based; in short: as §4
B16-F0 [25] = test: Induction of melanogenesis-stimulating activity in mouse B16F0 cells assessed as increase in MITF protein expression at 3.1 to 12.5 uM after 72 hrs by Western blotting analysis; format: functional, cell-based; in short: as §4
B16-F0 [26] = test: Induction of melanogenesis-stimulating activity in mouse B16F0 cells assessed as increase in p-p38 MAPK level at 3.1 to 12.5 uM after 72 hrs by Western blotting analysis; format: functional, cell-based; in short: as §4
B16-F0 [27] = test: Induction of melanogenesis-stimulating activity in mouse B16F0 cells assessed as increase in TRP-2 protein expression at 3.1 to 12.5 uM after 72 hrs by Western blotting analysis; format: functional, cell-based; in short: as §4

| SMILES | Activity (B16-F0 [1]) | Activity (B16-F0 [2]) | Activity (B16-F0 [3]) | Activity (B16-F0 [4]) | Activity (B16-F0 [5]) | Activity (B16-F0 [6]) | viability at 72 h, 25 µM [7] | viability at 72 h, 12.5 µM [8] | viability at 72 h, 6.25 µM [9] | Activity (B16-F0 [10]) | Activity (B16-F0 [11]) | Activity (B16-F0 [12]) | Activity (B16-F0 [13]) | Activity (B16-F0 [14]) | Activity (B16-F0 [15]) | viability at 72 h, 200 µM [16] | viability at 72 h, 100 µM [17] | viability at 72 h, 10 µM [18] | Activity (B16-F0 [19]) | Activity (B16-F0 [20]) | other results |
| --- | --- | --- | --- | --- | --- | --- | --- | --- | --- | --- | --- | --- | --- | --- | --- | --- | --- | --- | --- | --- | --- |
| COc1cc(O)c2c(=O)c(OC)c(-c3ccc(O)c(O)c3)oc2c1 | 187.6% | 171.2% | 134% | 265.5% | 304.3% | 222.8% | 54.1% | 60.4% | 80.4% | – | – | – | – | – | – | – | – | – | – | – | – |
| O=c1c(O[C@@H]2O[C@H](CO)[C@@H](O[C@@H]3O[C@H](CO)[C@@H](O)[C@H](O)[C@H]3O)[C@H](O)[C@H]2O)c(-c2ccc(O)c(O)c2)oc2cc(O)cc(O)c12 | – | – | – | – | – | – | – | – | – | 176% | 126.8% | 102.6% | 85.2% | 91% | 83.3% | 81.1% | 93.2% | 99.6% | Dose-dependent effect | – | – |
| O=c1c(O[C@@H]2O[C@H](CO)[C@@H](O[C@@H]3O[C@H](CO)[C@@H](O)[C@H](O)[C@H]3O)[C@H](O)[C@H]2O)c(-c2ccc(O[C@@H]3O[C@H](CO)[C@@H](O)[C@H](O)[C@H]3O)c(O)c2)oc2cc(O)cc(O)c12 | – | – | – | – | – | – | – | – | – | 190.5% | 151.5% | 137% | 125.5% | 116% | 99.7% | 74.8% | 86.8% | 90% | Dose-dependent effect | – | – |
| CC(=O)Oc1c(-c2ccc(O)c(O)c2)oc2cc(O)cc(O)c2c1=O | 114.3% | 99% | – | 102.6% | 87.6% | – | 120% | 110% | – | – | – | – | – | – | – | – | – | – | – | 104.6% | Activity (B16-F0 [21]): 126.6%; viability at 72 h, 50 µM [22]: 110% |
| CC(=O)OC[C@H]1O[C@@H](Oc2c(-c3ccc(O)c(O)c3)oc3cc(O)cc(O)c3c2=O)[C@H](OC(C)=O)[C@@H](OC(C)=O)[C@@H]1OC(C)=O | 121.4% | 122.4% | – | 101.5% | 89.3% | – | 102% | 114% | – | – | – | – | – | – | – | – | – | – | – | 148.4% | Activity (B16-F0 [21]): 96.1%; viability at 72 h, 50 µM [22]: 104% |
| COc1c(-c2ccc(O)c(O)c2)oc2cc(O)cc(O)c2c1=O [3-O-METHYLQUERCETIN] | 146.5% | 137% | – | 130.8% | 124.1% | – | 88.1% | 98.2% | – | – | – | – | – | – | – | – | – | – | – | 157.3% | Activity (B16-F0 [21]): 224.9%; viability at 72 h, 50 µM [22]: 74.4%; Activity (B16-F0 [23]): Active; Activity (B16-F0 [24]): Active; Activity (B16-F0 [25]): inactive; Activity (B16-F0 [26]): inactive; Activity (B16-F0 [27]): Active |
| O=c1c(O[C@@H]2O[C@H](CO)[C@@H](O)[C@H](O)[C@H]2O)c(-c2ccc(O)c(O)c2)oc2cc(O)cc(O)c12 [ISOQUERCETIN] | – | – | – | – | – | – | – | – | – | 206.9% | 157.1% | 116.3% | 86.1% | 85.1% | 91% | 68.4% | 80.9% | 105% | Dose-dependent effect | – | – |
| COc1cc(O)c2c(=O)c(O)c(-c3ccc(OC)c(O)c3)oc2c1 [OMBUINE] | 100.5% | 106.1% | 110.2% | 100.1% | 98% | 100.5% | 101% | 101% | 99.7% | – | – | – | – | – | – | – | – | – | – | – | – |
| COc1cc(O)c2c(=O)c(O)c(-c3ccc(O)c(O)c3)oc2c1 [RHAMNETIN] | 75.8% | 87.6% | 102.4% | 114.3% | 105.2% | 105.5% | 91.6% | 99.4% | 92.7% | – | – | – | – | – | – | – | – | – | – | – | – |
| COc1ccc(-c2oc3cc(O)cc(O)c3c(=O)c2O)cc1O [TAMARIXETIN] | 106.9% | 133.5% | 125.6% | 97.9% | 95.1% | 97.5% | 101% | 103% | 104% | – | – | – | – | – | – | – | – | – | – | – | – |
